Format in all cases: cell-based
The subject of one experiment is HDF. The experiment can be described thus: SRB cytostatic activity assay, normal control HDF. The settings on record: 72 h, read-out: Cytostatic activity IC50 HDF. The method in brief: (§1)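 Media were EMEM (KB, HepG2, U-87), RPMI 1640 (HeLa), F-12K (A-549), DMEM (MCF-7) and fibroblast growth medium (HDF), all with 10% FBS, at 37 °C and 5% CO2. About 10^4 cells/well grew 24 h, then test compound was added at 0.1–20 μg mL−1 (six levels) for 72 h. Cells were TCA-fixed 1 h at 4 °C, stained with 0.4% SRB, solubilised in Tris, read at A490; IC50, N = 3.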

For the next experiment, the system named is HepG2. The experiment can be described thus: SRB cytostatic activity assay, HepG2. The settings on record: Homo sapiens, HepG2, 72 h, read-out: Cytostatic activity IC50 HepG2. The method in brief:
as §1

In a further experiment the test system is KB. The experiment can be described thus: SRB cytostatic activity assay, KB. The following applies: Homo sapiens, 72 h, read-out: Cytostatic activity IC50 KB. The method in brief: as §1
The next experiment relates to HeLa. As to the kind of experiment: SRB cytostatic activity assay, HeLa. The settings on record: Homo sapiens, 72 h, read-out: Cytostatic activity IC50 HeLa. The gist of the method: as §1
A further experiment concerns A-549. The experiment can be described thus: SRB cytostatic activity assay, A-549. The settings on record: Homo sapiens, A549, 72 h, read-out: Cytostatic activity IC50 A-549. The gist of the method:
as §1

A further experiment has as its system U-87 MG. The experiment can be described thus: SRB cytostatic activity assay, U-87 MG. The settings on record: Homo sapiens, 72 h, read-out: Cytostatic activity IC50 U-87 MG. The method in brief: as §1

Structures are written as SMILES. Values after ≈ are worked out from the molar mass of the structure shown. Starred links: 1 amine or outer side, 2 acyl side, 3 side chain; linkers in the order of their positions; H or OH if unused. Positions of bridges follow the written chain, without caps; N, C: chain ends. Non-standard residues stand in square brackets, D forms with d. Residues, ends and D or L forms follow the SMILES beside them. Chains are numbered I, II in the order given. Actinocin(9to1) = Cc1c2oc3c(C)ccc(C(=O)[*:1])c3nc-2c(C(=O)[*:2])c(N)c1=O; NMeV = CN[C@H](C(=O)O)C(C)C; Sar = CNCC(=O)O

Turning to `Cc1c2oc3c(C)ccc(C(=O)N[C@@H]4C(=O)N[C@H](C(C)C)C(=O)N5CCC[C@H]5C(=O)N(C)CC(=O)N(C)[C@@H](C(C)C)C(=O)O[C@@H]4C)c3nc-2c(C(=O)N[C@@H]2C(=O)N[C@H](C(C)C)C(=O)N3CCC[C@H]3C(=O)N(C)CC(=O)N(C)[C@@H](C(C)C)C(=O)O[C@@H]2C)c(N)c1=O` [Actinomycin, Actinomycin D] (I: T[dV]P[Sar][NMeV] / II: T[dV]P[Sar][NMeV]; ester I:1-I:C, II:1-II:C; linker I:N-II:N via Actinocin(9to1)), the IC50 came to 2.28 ± 0.11 µg/mL (≈ 1.82 µM) in the experiment on HDF; 1.19 ± 0.02 µg/mL (≈ 0.948 µM) with HepG2; 1.07 ± 0.05 µg/mL (≈ 0.852 µM) in the experiment with KB; 1.13 ± 0.01 µg/mL (≈ 0.9 µM) in the experiment with HeLa; 1.03 ± 0.83 µg/mL (≈ 0.82 µM) with A-549; 0.92 ± 0.59 µg/mL (≈ 0.733 µM) with U-87 MG.
For `Nc1ccn([C@@H]2O[C@H](CO)[C@@H](O)[C@@H]2O)c(=O)n1` [Cytarabine], the IC50 is 1.94 ± 0.01 µg/mL (≈ 7.98 µM) with HDF; 1.49 ± 0.04 µg/mL (≈ 6.13 µM) in the experiment on HepG2; 0.95 ± 0.02 µg/mL (≈ 3.91 µM) with KB; 1.4 ± 0.08 µg/mL (≈ 5.76 µM) in the experiment on HeLa; 1.17 ± 0.21 µg/mL (≈ 4.81 µM) with A-549; 1.03 ± 0.25 µg/mL (≈ 4.23 µM) in the experiment with U-87 MG.

What is called IC50 is the concentration that gives 50% inhibition.
